{
  "source": "paper PMC8052682",
  "about": "(Chemical communications (Cambridge, England), 2021)",
  "key": {"[1]": {"tested_on": "integrin", "conditions": "ref [3], [20]; cited from earlier work"}, "[2]": {"tested_on": "MDA-MB-231 breast carcinoma cells", "assay": "Wound-healing", "type": "cell-based", "conditions": "wound-healing assay, 20-hour time span, six biological replicates", "method_in_brief": "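Scratch-wound migration of MDA-MB-231 breast carcinoma cells followed over 20 h with test compounds (a glycopeptide, a peptide, or heparin) at several concentrations. Migration was scored as relative migration, and the concentration giving maximal inhibition of migration was noted.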"}},
  "data": [
    {"substance": "heparin", "values": [
      {"measurement": "integrin binding relative to heparan sulfate (in words)", "setting": "[1]", "value": "binds more tightly with integrin than heparan sulfate"},
      {"measurement": "concentration at which maximal inhibitory effect on migration is reached", "setting": "[2]", "value": 6, "unit": "µM"}
    ]}
  ]
}
